Measurements as given in ChEMBL document CHEMBL1142895, “Discovery of a new insecticide lead by optimizing a target-diverse scaffold: tetrazolinone derivatives” (2007).
The source made the active and inactive calls. The rule behind the calls is not given here.

Legend:
Triticum aestivum [1] = experiment: Inhibition of stem growth of Triticum aestivum at 100 mg/L; format: functional
Outline: (§1)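 Seeds of each species were grown in Petri dishes with 10 seeds per dish, at 28 °C, 70–80% RH, 16:8 h light:dark photoperiod and 3000 lx light for 5 days. Root and stem lengths were measured for the 10 seeds and averaged. Each test and its controls were run in three replicates, and the data were given probit analysis.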

Triticum aestivum [2] = experiment: Inhibition of root growth of Triticum aestivum at 100 mg/L; format: functional; outline: as §1
Echinochloa crus-galli [3] = experiment: Inhibition of stem growth of Echinochloa crus-galli at 100 mg/L; format: functional; outline: as §1
Echinochloa crus-galli [4] = experiment: Inhibition of root growth of Echinochloa crus-galli at 100 mg/L; format: functional; outline: as §1
Sorghum bicolor [5] = experiment: Inhibition of stem growth of Sorghum bicolor at 100 mg/L; format: functional; outline: as §1
Sorghum bicolor [6] = experiment: Inhibition of root growth of Sorghum bicolor at 100 mg/L; format: functional; outline: as §1
[7] = system: Brassica rapa subsp. oleifera; experiment: Inhibition of stem growth of Brassica campestris at 100 mg/L; format: functional; outline: as §1
[8] = system: Brassica rapa subsp. oleifera; experiment: Inhibition of root growth of Brassica campestris at 100 mg/L; format: functional; outline: as §1
Radish [9] = experiment: Inhibition of stem growth of Raphanus sativus at 100 mg/L; format: functional; outline: as §1
Radish [10] = experiment: Inhibition of root growth of Raphanus sativus at 100 mg/L; format: functional; outline: as §1
Cucumis sativus [11] = experiment: Inhibition of stem growth of Cucumis sativus at 100 mg/L; format: functional; outline: as §1
Cucumis sativus [12] = experiment: Inhibition of root growth of Cucumis sativus at 100 mg/L; format: functional; outline: as §1
Aphis = experiment: Insecticidal activity against Aphis medicagini at 250 mg/L; format: functional
Outline: (§2)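 Groups of 10 of each species were placed in glass Petri dishes and sprayed with test solution using a Potter sprayer. After air-drying, they were held under normal rearing conditions. Mortality at 72 h was taken from the number and size of live larvae relative to untreated controls.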

Triticum aestivum [13] = experiment: Herbicidal activity against Triticum aestivum at 450 g ai/ha in greenhouse in vivo test; format: functional, organism-based
Echinochloa crus-galli [14] = experiment: Herbicidal activity against Echinochloa crus-galli at 450 g ai/ha in greenhouse in vivo test; format: functional, organism-based
Sorghum bicolor [15] = experiment: Herbicidal activity against Sorghum bicolor at 450 g ai/ha in greenhouse in vivo test; format: functional, organism-based
[16] = system: Brassica rapa subsp. oleifera; experiment: Herbicidal activity against Brassica campestris at 450 g ai/ha in greenhouse in vivo test; format: functional, organism-based
Radish [17] = experiment: Herbicidal activity against Raphanus sativus at 450 g ai/ha in greenhouse in vivo test; format: functional, organism-based
Cucumis sativus [18] = experiment: Herbicidal activity against Cucumis sativus at 450 g ai/ha in greenhouse in vivo test; format: functional, organism-based
Tetranychus cinnabarinus = experiment: Insecticidal activity against Tetranychus cinnabarinus at 250 mg/L; format: functional; outline: as §2

SMILES | inhibition at 100 µg/mL (Triticum aestivum [1]) [%] | inhibition at 100 µg/mL (Triticum aestivum [2]) [%] | inhibition at 100 µg/mL (Echinochloa crus-galli [3]) [%] | inhibition at 100 µg/mL (Echinochloa crus-galli [4]) [%] | inhibition at 100 µg/mL (Sorghum bicolor [5]) [%] | inhibition at 100 µg/mL (Sorghum bicolor [6]) [%] | inhibition at 100 µg/mL [7] [%] | inhibition at 100 µg/mL [8] [%] | inhibition at 100 µg/mL (Radish [9]) [%] | inhibition at 100 µg/mL (Radish [10]) [%] | inhibition at 100 µg/mL (Cucumis sativus [11]) [%] | inhibition at 100 µg/mL (Cucumis sativus [12]) [%] | Activity (Aphis) [%] | Activity (Triticum aestivum [13]) | Activity (Echinochloa crus-galli [14]) | Activity (Sorghum bicolor [15]) | Activity [16] | Activity (Radish [17]) | Activity (Cucumis sativus [18]) | Activity (Tetranychus cinnabarinus) [%]
CCOC(=O)CSc1nnc(Cn2nnn(-c3ccc(Cl)cc3)c2=O)o1 | 0 | 0 | 0 | 0 | 0 | 0 | 60 | 50 | 0 | 50 | 0 | 0 | 0 | inactive | inactive | inactive | inactive | inactive | inactive | 2.9
CCSc1nnc(Cn2nnn(-c3ccc(Cl)cc3)c2=O)s1 | 40 | 50 | 70 | 60 | 60 | 70 | 60 | 60 | 40 | 50 | 30 | 0 | 82.5 | inactive | inactive | inactive | inactive | inactive | inactive | 5.7
O=c1n(Cc2ccc(Br)cc2)nnn1-c1ccc(Cl)cc1 | 30 | 0 | 0 | 0 | 0 | 0 | 0 | 0 | 0 | 0 | 0 | 0 | 13.3 | inactive | inactive | inactive | inactive | inactive | inactive | 0
O=c1n(Cc2nnc(SCc3cccc(F)c3)s2)nnn1-c1ccc(Cl)cc1 | 70 | 40 | 70 | 50 | 40 | 40 | 0 | 40 | 50 | 50 | 30 | 30 | 0 | inactive | inactive | inactive | inactive | inactive | inactive | 2.9
C=CCn1nnn(-c2ccc(Cl)cc2)c1=O | 80 | 80 | 50 | 0 | 60 | 60 | 50 | 50 | 80 | 80 | 30 | 40 | 3.3 | inactive | inactive | inactive | inactive | inactive | inactive | 4.3
CCCCSc1nnc(Cn2nnn(-c3ccc(Cl)cc3)c2=O)s1 | 40 | 40 | 30 | 70 | 40 | 50 | 40 | 50 | 0 | 30 | 0 | 0 | 0 | inactive | inactive | inactive | inactive | inactive | inactive | 5.7
CCOC(=O)C(C)Sc1nnc(Cn2nnn(-c3ccc(Cl)cc3)c2=O)s1 (stereo not given) | 50 | 70 | 40 | 50 | 70 | 80 | 80 | 85 | 50 | 80 | 60 | 60 | 0 | inactive | inactive | inactive | inactive | inactive | inactive | 0
O=c1n(Cc2nnc(SCc3ccccc3)s2)nnn1-c1ccc(Cl)cc1 | 60 | 60 | 70 | 60 | 70 | 60 | 50 | 60 | 40 | 60 | 60 | 60 | 5.7 | inactive | inactive | inactive | inactive | inactive | inactive | 2.9
O=c1n(Cc2cccc(Cl)c2)nnn1-c1ccc(Cl)cc1 | 0 | 0 | 0 | 0 | 0 | 0 | 0 | 0 | 0 | 0 | 0 | 0 | 0 | inactive | inactive | inactive | inactive | inactive | inactive | 0
Cc1ccccc1Cn1nnn(-c2ccc(Cl)cc2)c1=O | 30 | 0 | 0 | 0 | 0 | 0 | 0 | 0 | 0 | 0 | 0 | 0 | 21.7 | inactive | inactive | inactive | inactive | inactive | inactive | 2.9
O=c1c(Cn2nnn(-c3ccc(Cl)cc3)c2=O)coc2ccccc12 | 30 | 0 | 0 | 0 | 0 | 0 | 0 | 0 | 0 | 0 | 0 | 0 | 1.7 | inactive | inactive | inactive | inactive | inactive | inactive | 100
COc1cc(-n2nnn(C)c2=O)c(Cl)cc1Cl | 50 | 70 | 30 | 30 | 30 | 70 | 0 | 0 | 0 | 0 | 60 | 60 | 0 | inactive | inactive | inactive | inactive | inactive | inactive | 100
